Active and inactive are the calls of the source. Where a SMILES comes first, the peptide text is derived from it. [ ]: non-standard residue; d: D form. The star is where a group is joined. X1 = Cc1cc(O)cc(C)c1C[C@H](C)C(=O)*; Orn = NCCC[C@H](N)C(=O)O
Assays:
[1] = Toxicity in mouse HN9.10 cells expressing human KOR assessed as cell viability at 1 mM after 24 hrs by XTT assay; assay type: cell-based; details: read-out: Activity
[2] = Half life in rat plasma by RP-HPLC analysis; assay type: ADME, cell-free
Summary of the method: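 Stock at 50 mg/mL diluted 5-fold into heparinized rat plasma at 37 °C. Aliquots taken at 1, 2, 4, 6, 12 and 24 h were quenched with EtOH (ACN for one analogue) and centrifuged.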

Mu-type opioid receptor = Mu-type opioid receptor (Homo sapiens, UniProt P35372); test: Displacement of [3H]diprenorphine from human MOR expressed in mouse NG108-15 cell membranes incubated for 2 hrs by liquid scintillation counting based radioligand competition assay
Chain of Mu-type opioid receptor (P35372 whole entry): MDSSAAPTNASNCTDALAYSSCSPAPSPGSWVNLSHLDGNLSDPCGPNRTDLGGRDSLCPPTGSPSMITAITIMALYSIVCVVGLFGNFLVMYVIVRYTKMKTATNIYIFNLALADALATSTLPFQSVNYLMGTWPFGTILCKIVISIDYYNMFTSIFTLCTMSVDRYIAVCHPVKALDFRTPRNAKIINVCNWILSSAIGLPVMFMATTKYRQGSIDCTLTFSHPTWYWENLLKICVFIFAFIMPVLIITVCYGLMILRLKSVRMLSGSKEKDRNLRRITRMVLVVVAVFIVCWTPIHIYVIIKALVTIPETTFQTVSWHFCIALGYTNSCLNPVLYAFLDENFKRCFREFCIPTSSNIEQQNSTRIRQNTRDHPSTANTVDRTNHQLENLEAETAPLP

[3] = target: Delta-type opioid receptor (Homo sapiens, UniProt P41143); test: Displacement of [3H]deltorphin-II from human DOR expressed in CHO cell membranes incubated for 2 hrs by liquid scintillation counting based radioligand competition assay
Chain of Delta-type opioid receptor (P41143 whole entry): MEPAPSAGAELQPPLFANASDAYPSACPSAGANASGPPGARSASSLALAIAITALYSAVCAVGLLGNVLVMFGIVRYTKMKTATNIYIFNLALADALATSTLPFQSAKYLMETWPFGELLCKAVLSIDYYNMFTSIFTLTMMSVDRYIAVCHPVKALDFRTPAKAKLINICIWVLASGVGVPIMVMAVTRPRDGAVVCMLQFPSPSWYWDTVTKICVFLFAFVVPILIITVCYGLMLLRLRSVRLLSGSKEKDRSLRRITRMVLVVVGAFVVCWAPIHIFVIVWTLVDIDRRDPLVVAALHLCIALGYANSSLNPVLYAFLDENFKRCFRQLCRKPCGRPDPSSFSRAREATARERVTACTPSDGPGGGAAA
Summary of the method: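 Crude membranes from transfected cells, 50 µg protein, in 50 mM Tris-HCl pH 7.4 with bacitracin 50 µg/mL, captopril 10 µM, PMSF 100 µM and BSA 5 mg/mL. Ten concentrations (10−4–10−13 M) were run against 500 pM [3H]deltorphin II for 2 h at rt with shaking. Nonspecific binding was taken with 10 µM naloxone. Filtered on PEI-soaked GF/B, washed in cold saline, scintillation counted.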

Mus musculus [4] = organism: Mus musculus; test: Antinociceptive activity in ICR mouse assessed as elevation in tail withdrawal latency at 0.1 ug, it measured after 30 mins by tail flick test; assay type: functional, organism-based; details: dose 0.1 µg
Mus musculus [5] = test: Inhibition of KOR selective agonist FE200665-induced antinociceptive activity in ICR mouse assessed as effect on tail withdrawal latency at 10 ug, it dosed 15 mins before FE200665 dosing and measured at 24 hrs by tail flick test; assay type: functional, organism-based; details: dose 10.0 µg
Summary of the method: (§1)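 Adult male ICR mice given vehicle (MPH2O) or compound by lumbar puncture, 10 µg in 5 µL, n = 6/treatment, at t = −15 min. At t = 0 they received FE200665, 10 µg in 5 µL by lumbar puncture. Tail flick from 52 °C water retested up to 9 times over 24 h, 10.0 s cutoff. % antinociception = 100×(test−baseline)/(cutoff−baseline). Nonparametric two-way ANOVA with Bonferroni post hoc.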

Mus musculus [6] = organism: Mus musculus; test: Antinociceptive activity in ICR mouse assessed as elevation in tail withdrawal latency at 1 ug, it measured after 30 mins by tail flick test; assay type: functional, organism-based; details: dose 1.0 µg
Mus musculus [7] = test: Inhibition of KOR selective agonist FE200665-induced antinociceptive activity in ICR mouse assessed as effect on tail withdrawal latency at 10 ug, it dosed 15 mins before FE200665 dosing and measured up to 24 hrs by tail flick test; assay type: functional, organism-based; details: dose 10.0 µg, time hrs <=24; summary of the method: as §1
Mus musculus [8] = organism: Mus musculus; test: Antinociceptive activity in ICR mouse assessed as elevation in tail withdrawal latency at 10 ug, it measured after 30 mins by tail flick test; assay type: functional, organism-based; details: dose 10.0 µg
[9] = target: T1, Kappa-type opioid receptor (Homo sapiens, UniProt P41145); test: Agonist activity at human KOR expressed in CHO cell membranes at 10 uM incubated for 1 hr by liquid scintillation counting based [35S]GTP-gamma-S assay; details: Cell membrane
T1 sequence (P41145 whole entry): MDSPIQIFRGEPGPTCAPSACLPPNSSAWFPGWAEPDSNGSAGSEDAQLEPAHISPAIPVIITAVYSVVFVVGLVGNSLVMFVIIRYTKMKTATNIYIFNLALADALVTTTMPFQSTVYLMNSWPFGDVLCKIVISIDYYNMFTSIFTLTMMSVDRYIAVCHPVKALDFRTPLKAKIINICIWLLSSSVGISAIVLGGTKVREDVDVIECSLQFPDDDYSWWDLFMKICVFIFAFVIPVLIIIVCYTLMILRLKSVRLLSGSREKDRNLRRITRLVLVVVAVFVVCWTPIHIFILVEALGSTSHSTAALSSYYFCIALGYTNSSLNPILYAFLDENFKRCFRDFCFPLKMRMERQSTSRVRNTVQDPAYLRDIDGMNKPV
Summary of the method: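 Frozen KOR-CHO cell pellets are homogenized and spun at 20 000g. 15 µg of membrane protein is incubated with test compound or vehicle and 0.1 nM [35S]GTPγS in 50 mM Tris-HCl pH 7.4 with 100 mM NaCl, 5 mM MgCl2, 1 mM EDTA and 40 µM GDP, for 1 h at 30 °C. Filtration and scintillation counting follow, and the result is expressed as % of U50,488 stimulation.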

Cavia porcellus = organism: Cavia porcellus; test: Agonist activity at OPRK in isolated Hartley guinea pig ileum/longitudinal muscle with myenteric plexus assessed as inhibition of electrically stimulated muscle contraction at 1 uM relative to control; assay type: tissue-based
Summary of the method: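 Male Hartley guinea pig LMMP strips under 1 g tension in oxygenated Krebs bicarbonate buffer, 37 °C, field-stimulated at 0.1 Hz, 0.4 ms, supramaximal voltage. Compound tested at 1 µM. Activity given as percent of agonist response relative to the mean signal over the 3 min before drug. Tissue integrity checked first with a PL-017 dose-response curve.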

[10] = target: T1, Kappa-type opioid receptor; test: Antagonist activity at human KOR expressed in CHO cell membranes assessed as reduction in U50,488 induced response incubated for 1 hr by liquid scintillation counting based [35S]GTP-gamma-S assay relative to naloxone; details: Cell membrane
Summary of the method: (§2)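 The assay uses KOR-CHO membranes (15 µg protein) with 0.1 nM [35S]GTPγS and 40 µM GDP, for 1 h at 30 °C, in the presence of 100 nM U50,488 as agonist. Bound label is counted after filtration. Data are normalized to 100 nM U50,488 (100%) and fit to a three-parameter inhibition curve. Imax is given relative to naloxone.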

[11] = target: T1, Kappa-type opioid receptor; test: Antagonist activity at human KOR expressed in CHO cell membranes assessed as reduction in U50,488 induced response incubated for 1 hr by liquid scintillation counting based [35S]GTP-gamma-S assay; design: species or system Cell membrane
[12] = target: T1, Kappa-type opioid receptor; test: Antagonist activity at human KOR expressed in CHO cell membranes assessed as reduction in U50,488 induced response at 10 uM incubated for 1 hr by liquid scintillation counting based [35S]GTP-gamma-S assay relative to naloxone; details: Cell membrane; summary of the method: as §2
Mus musculus [13] = test: Inhibition of KOR selective agonist FE200665-induced antinociceptive activity in ICR mouse assessed as effect on tail withdrawal latency at 10 ug, it dosed 15 mins before FE200665 dosing and measured at 15 mins by tail flick test; assay type: functional, organism-based; details: dose 10.0 µg, time 30.0 min; summary of the method: as §1
Mus musculus [14] = test: Inhibition of KOR selective agonist FE200665-induced antinociceptive activity in ICR mouse assessed as effect on tail withdrawal latency at 10 ug, it dosed 15 mins before FE200665 dosing and measured after 45 mins by tail flick test; assay type: functional, organism-based; details: dose 10.0 µg, time 60.0 min; summary of the method: as §1
Mus musculus [15] = test: Inhibition of KOR selective agonist FE200665-induced antinociceptive activity in ICR mouse assessed as effect on tail withdrawal latency at 10 ug, it dosed 15 mins before FE200665 dosing and measured up to 45 mins by tail flick test; assay type: functional, organism-based; details: dose 10.0 µg, time min <=45; summary of the method: as §1

**Q.** Which viability at 24 h, 1000 µM [1] does the source give for CC[C@H](C)[C@H](NC(=O)[C@H](CCCN=C(N)N)NC(=O)[C@H](CCCN=C(N)N)NC(=O)[C@H](CC(C)C)NC(=O)[C@H](Cc1ccccc1)NC(=O)CNC(=O)CNC(=O)[C@@H](N)Cc1ccc(O)cc1)C(=O)N[C@@H](CCCN=C(N)N)C(=O)N1CCC[C@H]1C(=O)N[C@@H](CCCCN)C(N)=O here?
**A.** 100%

**Q.** For CC(=O)N[C@@H](Cc1ccc(O)cc1)C(=O)NCC(=O)NCC(=O)N[C@@H](Cc1ccccc1)C(=O)N[C@@H](CC(C)C)C(=O)N[C@@H](CCCNC(=N)N)C(=O)N[C@H](C)C(=O)N[C@@H](CCCNC(=N)N)C(=O)N1CCC[C@@H]1C(=O)N[C@@H](CCCCN)C(N)=O (Ac-YGGFLR[dA]R[dP]K-NH2), which half-life [2] is on record?
**A.** 350 h

**Q.** And the Ki (Mu-type opioid receptor; ng108-15)?
**A.** Not Active

**Q.** For CC(=O)N[C@@H](Cc1ccc(O)cc1)C(=O)NCC(=O)N1CCC[C@H]1C(=O)N[C@@H](Cc1ccccc1)C(=O)N[C@@H](CC(C)C)C(=O)N[C@@H](CCCNC(=N)N)C(=O)N[C@H](C)C(=O)N[C@@H](CCCNC(=N)N)C(=O)N1CCC[C@H]1C(=O)N[C@@H](CCCCN)C(N)=O (Ac-YGPFLR[dA]RPK-NH2), which Ki (Mu-type opioid receptor; ng108-15) is on record?
**A.** Not Active

**Q.** For CC(=O)N[C@@H](Cc1ccc(O)cc1)C(=O)NCC(=O)N1CCC[C@H]1C(=O)N[C@@H](Cc1ccccc1)C(=O)N[C@@H](CC(C)C)C(=O)N[C@@H](CCCNC(=N)N)C(=O)N[C@H](C)C(=O)N[C@@H](CCCNC(=N)N)C(=O)N1CCC[C@@H]1C(=O)N[C@@H](CCCCN)C(N)=O (Ac-YGPFLR[dA]R[dP]K-NH2), which Ki (Mu-type opioid receptor; ng108-15) is on record?
**A.** Not Active

**Q.** What does the source list for CC(=O)N[C@@H](Cc1ccc(O)cc1)C(=O)NCC(=O)N1CCC[C@H]1C(=O)N[C@@H](Cc1ccccc1)C(=O)N[C@@H](CC(C)C)C(=O)N[C@@H](CCCN)C(=O)N[C@H](C)C(=O)N[C@@H](CCCNC(=N)N)C(=O)N1CCC[C@H]1C(=O)N[C@@H](CCCCN)C(N)=O (Ac-YGPFL[Orn][dA]RPK-NH2)?
**A.** Ki [3]: > 10 µM; Ki (Mu-type opioid receptor; ng108-15): Not Active

**Q.** Which Activity (Mus musculus [4]) does the source give for CC[C@H](C)[C@H](NC(=O)[C@H](CCCNC(=N)N)NC(=O)[C@H](CC(C)C)NC(=O)[C@H](Cc1ccccc1)NC(=O)CNC(=O)CNC(=O)[C@@H](C)Cc1c(C)cc(O)cc1C)C(=O)N[C@@H](CCCNC(=N)N)C(N)=O (X1-GGFLRIR-NH2) here?
**A.** inactive

**Q.** And the Activity (Mus musculus [5])?
**A.** inactive

**Q.** And the Activity (Mus musculus [6])?
**A.** inactive

**Q.** What about the Activity (Mus musculus [7]) of the same compound?
**A.** Active

**Q.** And the Activity (Mus musculus [8])?
**A.** inactive

**Q.** For CC[C@H](C)[C@H](NC(=O)[C@H](CCCNC(=N)N)NC(=O)[C@H](CC(C)C)NC(=O)[C@H](Cc1ccccc1)NC(=O)CNC(=O)CNC(=O)[C@@H](C)Cc1c(C)cc(O)cc1C)C(=O)N[C@@H](CCCNC(=N)N)C(=O)N1CCC[C@H]1C(=O)N[C@@H](CCCCN)C(N)=O (X1-GGFLRIRPK-NH2), which Activity [9] is on record?
**A.** inactive

**Q.** What about the viability at 24 h, 1000 µM [1] of the same compound?
**A.** 100%

**Q.** And the inhibition (Cavia porcellus)?
**A.** 0%

**Q.** Which results are given for CC[C@H](C)[C@H](NC(=O)[C@H](CCCNC(=N)N)NC(=O)[C@H](CC(C)C)NC(=O)[C@H](Cc1ccccc1)NC(=O)CNC(=O)CNC(=O)[C@@H](C)Cc1c(C)cc(O)cc1C)C(=O)N[C@@H](CCCNC(=N)N)C(=O)N1CCC[C@H]1C(=O)N[C@@H](CCCCN)C(=O)O (X1-GGFLRIRPK-OH)?
**A.** Activity [9]: inactive; inhibition (Cavia porcellus): 8.7%

**Q.** Which results are given for Ac-YGGFLRIRPK-NH2?
**A.** Activity [9]: inactive; inhibition (Cavia porcellus): 0%

**Q.** For Ac-YGPFLRIRPK-NH2, which Ki [3] is on record?
**A.** > 10 µM

**Q.** What about the Ki (Mu-type opioid receptor; ng108-15) of the same compound?
**A.** Not Active

**Q.** With H-YGGFLRIRPK-NH2 as the compound, how does the Activity ([9]; filed as agonist) read?
**A.** Active

**Q.** What about the viability at 24 h, 1000 µM [1] of the same compound?
**A.** 100%

**Q.** What about the Imax [10] of the same compound?
**A.** inactive

**Q.** What about the IC50 [11] of the same compound?
**A.** Not Active

**Q.** Which Activity ([9]; filed as agonist) does the source give for H-YGGFLRIRPK-OH here?
**A.** Active

**Q.** And the viability at 24 h, 1000 µM [1]?
**A.** 100%

**Q.** What about the Imax [10] of the same compound?
**A.** inactive

**Q.** And the IC50 [11]?
**A.** Not Active

**Q.** Which Activity ([9]; filed as agonist) does the source give for H-YGGFLRIRPKLK-OH here?
**A.** Active

**Q.** And the Imax [10]?
**A.** inactive

**Q.** What about the IC50 [11] of the same compound?
**A.** Not Active

**Q.** With H-YGPFLRIR-NH2 as the compound, how does the Imax [12] read?
**A.** 29%

**Q.** What about the half-life [2] of the same compound?
**A.** 2.1 h

**Q.** What about the Ki (Mu-type opioid receptor; ng108-15) of the same compound?
**A.** Not Active

**Q.** With H-YGPFLRIRPK-NH2 as the compound, how does the Activity (Mus musculus [13]) read?
**A.** Active

**Q.** And the Imax [12]?
**A.** 38%

**Q.** And the Activity (Mus musculus [14])?
**A.** inactive

**Q.** And the Activity (Mus musculus [15])?
**A.** Active

**Q.** And the viability at 24 h, 1000 µM [1]?
**A.** 100%

**Q.** And the Activity (Mus musculus [6])?
**A.** Active

**Q.** What about the Activity (Mus musculus [8]) of the same compound?
**A.** Active

**Q.** And the half-life [2]?
**A.** 1.4 h

**Q.** And the Ki (Mu-type opioid receptor; read-out: Ki)?
**A.** > 10 µM
